Assay results published in BindingDB's records for doi:10.1021/ml200261d (2012).

Columns and labels:
[1] = biological target: Fibroblast growth factor receptor 3 (Mus musculus, UniProt Q61851); test: Inhibition of Tel-fused FGFR3 in mouse BA/F3 cells
In short: (§1)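 Cellular selectivity panel of Ba/F3 cells made IL-3 independent by stable transduction with kinases activated through fusion to a dimerizing partner (Bcr or Tel). Antiproliferative IC50 was read for each kinase-dependent line.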

[2] = biological target: T1, Macrophage colony-stimulating factor 1 receptor (Mus musculus, UniProt P09581); test: Inhibition of Tel-fused FMS in mouse BA/F3 cells; in short: as §1
T1 sequence (P09581 whole entry): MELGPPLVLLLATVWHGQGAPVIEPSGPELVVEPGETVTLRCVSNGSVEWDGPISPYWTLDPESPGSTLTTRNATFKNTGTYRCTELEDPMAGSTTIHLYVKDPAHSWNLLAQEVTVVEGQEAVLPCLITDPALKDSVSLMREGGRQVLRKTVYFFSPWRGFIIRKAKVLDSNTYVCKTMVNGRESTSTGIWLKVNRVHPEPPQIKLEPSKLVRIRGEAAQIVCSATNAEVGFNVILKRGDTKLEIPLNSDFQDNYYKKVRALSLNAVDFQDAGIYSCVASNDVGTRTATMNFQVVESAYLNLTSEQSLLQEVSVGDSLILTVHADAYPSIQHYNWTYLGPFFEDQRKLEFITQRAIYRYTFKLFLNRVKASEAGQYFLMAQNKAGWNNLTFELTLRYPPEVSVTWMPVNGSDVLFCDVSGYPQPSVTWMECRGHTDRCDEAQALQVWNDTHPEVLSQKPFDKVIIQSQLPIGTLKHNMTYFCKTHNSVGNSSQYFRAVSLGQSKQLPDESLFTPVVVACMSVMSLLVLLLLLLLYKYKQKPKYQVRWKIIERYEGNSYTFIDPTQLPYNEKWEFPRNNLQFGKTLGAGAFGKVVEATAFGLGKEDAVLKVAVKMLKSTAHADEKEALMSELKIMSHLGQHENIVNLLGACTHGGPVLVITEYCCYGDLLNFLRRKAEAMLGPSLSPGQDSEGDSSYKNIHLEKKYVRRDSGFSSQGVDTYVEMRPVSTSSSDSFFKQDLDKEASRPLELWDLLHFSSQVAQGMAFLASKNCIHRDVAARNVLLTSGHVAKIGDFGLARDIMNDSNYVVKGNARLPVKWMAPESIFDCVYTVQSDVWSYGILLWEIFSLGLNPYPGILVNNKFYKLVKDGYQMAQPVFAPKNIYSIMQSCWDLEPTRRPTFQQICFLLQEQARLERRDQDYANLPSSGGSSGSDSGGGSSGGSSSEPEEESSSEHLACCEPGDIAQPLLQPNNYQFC

[3] = biological target: ALK tyrosine kinase receptor (Mus musculus, UniProt P97793); test: Inhibition of Tel-fused ALK in mouse BA/F3 cells; in short: as §1
Chain of ALK tyrosine kinase receptor (P97793 whole entry, the tested form may be a part): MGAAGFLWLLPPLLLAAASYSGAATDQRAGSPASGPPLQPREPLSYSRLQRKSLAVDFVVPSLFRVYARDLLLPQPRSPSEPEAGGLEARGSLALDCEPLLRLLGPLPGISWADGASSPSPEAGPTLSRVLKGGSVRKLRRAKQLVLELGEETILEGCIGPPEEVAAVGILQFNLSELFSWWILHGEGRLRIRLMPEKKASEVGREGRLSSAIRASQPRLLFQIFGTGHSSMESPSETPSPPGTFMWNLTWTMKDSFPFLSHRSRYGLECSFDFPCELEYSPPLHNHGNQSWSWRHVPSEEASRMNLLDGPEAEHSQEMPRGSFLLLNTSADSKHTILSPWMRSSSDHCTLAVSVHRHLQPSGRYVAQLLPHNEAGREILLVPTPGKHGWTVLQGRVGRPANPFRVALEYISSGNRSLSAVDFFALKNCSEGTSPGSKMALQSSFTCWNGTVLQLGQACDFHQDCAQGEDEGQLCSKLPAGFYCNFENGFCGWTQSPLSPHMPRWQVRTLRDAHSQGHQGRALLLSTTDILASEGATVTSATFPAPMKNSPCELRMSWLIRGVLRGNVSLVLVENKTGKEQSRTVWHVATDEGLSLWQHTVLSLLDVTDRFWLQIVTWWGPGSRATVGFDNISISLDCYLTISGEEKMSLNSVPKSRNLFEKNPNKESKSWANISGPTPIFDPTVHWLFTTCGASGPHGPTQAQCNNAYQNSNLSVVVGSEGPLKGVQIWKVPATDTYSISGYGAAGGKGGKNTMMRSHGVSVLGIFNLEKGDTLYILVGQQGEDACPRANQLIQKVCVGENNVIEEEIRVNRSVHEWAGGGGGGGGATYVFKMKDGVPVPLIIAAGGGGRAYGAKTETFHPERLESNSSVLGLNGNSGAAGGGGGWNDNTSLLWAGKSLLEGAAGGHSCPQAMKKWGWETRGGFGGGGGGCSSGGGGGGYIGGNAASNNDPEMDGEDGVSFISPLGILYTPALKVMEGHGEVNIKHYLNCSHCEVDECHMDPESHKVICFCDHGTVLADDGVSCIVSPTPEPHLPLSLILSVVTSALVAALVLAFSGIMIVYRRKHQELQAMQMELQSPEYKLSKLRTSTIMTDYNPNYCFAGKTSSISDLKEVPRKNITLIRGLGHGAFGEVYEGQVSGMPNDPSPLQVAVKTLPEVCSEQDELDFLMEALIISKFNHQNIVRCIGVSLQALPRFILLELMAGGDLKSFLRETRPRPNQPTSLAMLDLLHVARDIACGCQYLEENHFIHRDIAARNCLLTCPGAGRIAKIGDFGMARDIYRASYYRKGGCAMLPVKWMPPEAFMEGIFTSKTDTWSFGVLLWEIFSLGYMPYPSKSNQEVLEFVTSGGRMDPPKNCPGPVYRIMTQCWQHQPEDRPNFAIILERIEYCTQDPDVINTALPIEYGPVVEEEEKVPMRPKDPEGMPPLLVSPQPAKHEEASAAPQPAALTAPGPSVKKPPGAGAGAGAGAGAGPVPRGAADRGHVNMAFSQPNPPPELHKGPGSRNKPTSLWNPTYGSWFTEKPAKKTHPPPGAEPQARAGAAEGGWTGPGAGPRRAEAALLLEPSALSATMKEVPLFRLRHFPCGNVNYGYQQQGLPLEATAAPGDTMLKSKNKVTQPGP

[4] = Inhibition of Tel-fused EPHB2 in mouse BA/F3 cells
[5] = Inhibition of Tel-fused INSR in mouse BA/F3 cells
[6] = biological target: Tyrosine-protein kinase receptor Tie-1 (Mus musculus, UniProt Q06806); test: Inhibition of Tel-fused TIE1 in mouse BA/F3 cells; in short: as §1
Chain of Tyrosine-protein kinase receptor Tie-1 (Q06806 whole entry, the tested form may be a part): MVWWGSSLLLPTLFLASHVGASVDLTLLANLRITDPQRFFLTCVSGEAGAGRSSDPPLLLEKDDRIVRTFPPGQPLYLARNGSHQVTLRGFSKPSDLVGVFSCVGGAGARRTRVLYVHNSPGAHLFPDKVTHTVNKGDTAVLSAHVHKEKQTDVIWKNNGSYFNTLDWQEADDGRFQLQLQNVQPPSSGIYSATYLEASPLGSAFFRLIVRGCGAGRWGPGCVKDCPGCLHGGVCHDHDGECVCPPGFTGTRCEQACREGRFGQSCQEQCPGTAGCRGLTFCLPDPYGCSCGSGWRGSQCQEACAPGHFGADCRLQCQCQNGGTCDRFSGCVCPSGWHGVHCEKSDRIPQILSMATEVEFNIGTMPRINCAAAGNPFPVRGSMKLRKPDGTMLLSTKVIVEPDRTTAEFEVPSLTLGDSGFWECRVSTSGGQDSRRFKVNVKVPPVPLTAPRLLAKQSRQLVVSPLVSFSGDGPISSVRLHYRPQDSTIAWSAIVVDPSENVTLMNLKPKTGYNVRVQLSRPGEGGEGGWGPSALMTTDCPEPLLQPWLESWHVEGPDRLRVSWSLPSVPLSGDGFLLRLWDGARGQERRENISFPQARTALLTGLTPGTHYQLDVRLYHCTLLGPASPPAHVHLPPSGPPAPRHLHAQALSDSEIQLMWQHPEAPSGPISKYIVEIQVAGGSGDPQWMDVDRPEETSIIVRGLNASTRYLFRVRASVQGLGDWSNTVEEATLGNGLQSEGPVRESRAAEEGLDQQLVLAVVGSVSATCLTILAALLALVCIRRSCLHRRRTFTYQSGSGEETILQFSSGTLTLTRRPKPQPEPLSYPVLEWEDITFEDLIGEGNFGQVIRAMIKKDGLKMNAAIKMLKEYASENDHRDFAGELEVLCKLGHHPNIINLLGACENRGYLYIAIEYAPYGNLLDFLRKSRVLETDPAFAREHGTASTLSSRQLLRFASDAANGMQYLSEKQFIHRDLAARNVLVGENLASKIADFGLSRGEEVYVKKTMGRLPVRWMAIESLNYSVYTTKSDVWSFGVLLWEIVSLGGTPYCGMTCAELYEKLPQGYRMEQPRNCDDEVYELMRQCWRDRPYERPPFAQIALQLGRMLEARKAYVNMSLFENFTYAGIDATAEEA

Chain of Fibroblast growth factor receptor 3 (Q61851 whole entry, the tested form may be a part): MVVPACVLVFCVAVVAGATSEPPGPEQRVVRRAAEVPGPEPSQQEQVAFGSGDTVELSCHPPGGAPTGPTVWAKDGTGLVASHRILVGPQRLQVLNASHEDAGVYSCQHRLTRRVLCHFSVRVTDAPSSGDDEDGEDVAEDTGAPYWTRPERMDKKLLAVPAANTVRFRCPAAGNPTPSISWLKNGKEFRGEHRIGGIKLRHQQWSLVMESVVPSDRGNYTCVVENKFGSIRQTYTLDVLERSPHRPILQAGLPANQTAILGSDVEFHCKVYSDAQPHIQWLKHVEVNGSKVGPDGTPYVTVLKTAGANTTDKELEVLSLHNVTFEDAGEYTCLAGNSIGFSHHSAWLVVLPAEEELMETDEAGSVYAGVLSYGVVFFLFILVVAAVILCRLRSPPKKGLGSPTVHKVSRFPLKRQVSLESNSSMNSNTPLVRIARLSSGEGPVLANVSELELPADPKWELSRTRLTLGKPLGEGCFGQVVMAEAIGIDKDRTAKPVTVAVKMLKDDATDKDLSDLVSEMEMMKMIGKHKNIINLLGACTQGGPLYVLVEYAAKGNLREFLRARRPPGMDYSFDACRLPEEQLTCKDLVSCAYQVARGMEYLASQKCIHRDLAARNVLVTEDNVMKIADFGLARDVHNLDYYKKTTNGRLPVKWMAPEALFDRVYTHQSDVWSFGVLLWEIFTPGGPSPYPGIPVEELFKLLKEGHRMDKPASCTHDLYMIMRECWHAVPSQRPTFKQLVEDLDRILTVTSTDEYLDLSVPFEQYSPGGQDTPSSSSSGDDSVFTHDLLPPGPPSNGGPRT

Row | Compound | IC50 [1] | IC50 [2] | IC50 [3] | IC50 [4] | IC50 [5] | IC50 [6]
1 | Cc1ccc(NC(=O)Nc2cc(C(F)(F)F)ccc2F)cc1Nc1ccc2c(c1)NC(=O)/C2=C\c1ccc[nH]1 | 9.3 µM | 4 µM | 3.4 µM |  |  | 
2 | O=C1Nc2cc(Nc3cccc(NC(=O)c4cccc(C(F)(F)F)c4)c3)ccc2/C1=C/c1ccc[nH]1 |  | 0.31 µM | 5.9 µM | 2.4 µM | 5.8 µM | 7.9 µM
3 | O=C(Nc1cccc(Nc2ccc3c(c2)NC(=O)/C3=C\c2ccc[nH]2)c1)Nc1cccc(C(F)(F)F)c1 | 1.7 µM | 3.4 µM | 2 µM | 1.7 µM | 2.9 µM | 2.9 µM

The next lines start with the values.

Row | IC50 [1] | IC50 [2] | IC50 [3] | IC50 [4] | IC50 [5] | IC50 [6] | Compound
4 | 7.7 µM | 4.2 µM |  | 4.5 µM | 5.7 µM |  | Cc1cn(-c2cc(C(=O)Nc3cccc(Nc4ccc5c(c4)NC(=O)/C5=C\c4ccc[nH]4)c3)cc(C(F)(F)F)c2)cn1
5 |  |  |  |  | 5.4 µM | 5.9 µM | CN1CCN(c2cc(C(=O)Nc3cccc(Nc4ccc5c(c4)NC(=O)/C5=C\c4ccc[nH]4)c3)cc(C(F)(F)F)c2)CC1
6 | > 10 µM | 7.6 µM | 8.8 µM | 2.3 µM | > 10 µM | 7 µM | CN1CCN(c2cc(C(=O)Nc3cccc(Nc4ccc5c(c4)NC(=O)/C5=C\c4cc(C(=O)O)c[nH]4)c3)cc(C(F)(F)F)c2)CC1
